Test system: MS2 coat protein
Assay: apparent Kd, MS2 coat protein; higher = weaker binding; RNA-MaP array; theophylline 2 mM where present
Method in brief: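 Stalled E. coli RNA polymerase transcribed each design on Illumina sequencing-chip clusters. The clusters were titrated with SNAP-549-labelled MS2 coat protein, starting at 0.7 or 1.5 nM and doubling up to 3 µM, first without ligand and then with constant ligand, in 100 mM Tris-HCl pH 7.5, 80 mM KCl, 4 mM MgCl2, BSA, DTT, yeast tRNA and Tween-20. Green signal was normalised to red-channel RNA signal and to the control-cluster median Fmax. The apparent Kd is the median of filtered binding-curve fits made for each cluster.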

[1] = designed as: OFF switch for theophylline, no ligand
[2] = ligand present: theophylline, designed as: OFF switch for theophylline
[3] = designed as: ON switch for theophylline, no ligand
[4] = ligand present: theophylline, designed as: ON switch for theophylline

CAUUAAGUAACUGAUACCAGUGUACUGACAUGAGGAUCACCCAUGUUGGGUUUUGUUGUACACCCUUGGCAGCAGAAUCUUAAUG
apparent Kd [1]: 0.0687 µM | apparent Kd [2]: 0.0955 µM

UGUACAUGAGGAUCACCCAUGUUACAUGAUACCAGACAUGAGAGUGUCCCUUGGCAGCAUGGAGCUGAUACGGCGGGAAGCCGGA
apparent Kd [3]: 0.0268 µM | apparent Kd [4]: 0.0326 µM

AUAACUGUCAAGGAAGGUGAUCCAGCAGAUACCAGCUAGGAAACUAGCCCUUGGCAGCUGCAACAUGAGGAUCACCCAUGUAAUA
apparent Kd [1]: 0.0769 µM | apparent Kd [2]: 0.121 µM

AAACGUUGCUGCGAUACCAGACAUGAGGAUCACCCAUGUACCAAGGUACGAAUAUAACAUGUCCCUUGGCAGCGCAGCAACGAAA
apparent Kd [1]: 0.0126 µM | apparent Kd [2]: 0.279 µM

ACAUGAGGAUCACCCAUGUUCCUCAUUGAUACCAGUGAAUUUAGACGCCCUUGGCAGCGAGUUUUUUUAUAAGAUUUUUUUUUUU
apparent Kd [1]: 0.626 µM | apparent Kd [2]: 1.32 µM

ACCUCACUCUCUGAUACCAGCUAAUAACAUGAGGAUCACCCAUGUCAGACUUGUAUUGAUAGCCCUUGGCAGCAGAGGUAACUGC
apparent Kd [1]: 0.00939 µM | apparent Kd [2]: 0.0113 µM

AGAUUAAAGAGUGAUACCAGACUACAUGAGGAUCACCCAUGUUACAUUUGAGUAGCUUUAGUCCCUUGGCAGCACUUUAUGUACA
apparent Kd [1]: 0.0455 µM | apparent Kd [2]: 0.0176 µM

GGUUUCGCGGGCGAUACCAGCUUGAUCGUACUGGCCUGGUACAUGAGGAUCACCCAUGUAAGCCCUUGGCAGCGCGCGCGAGACC
apparent Kd [1]: 0.0114 µM | apparent Kd [2]: 0.0247 µM

AUCGCACCUGGUGAUACCAGCGUUUGCUCGCGACAUGAGGAUCACCCAUGUGGCCAGUGAUGCCCUUGGCAGCAUGGUCGGUGCA
apparent Kd [3]: 0.317 µM | apparent Kd [4]: 0.0454 µM

UUUGAGAUAACAGAUACCAGCGUGUUAUAAAACAUGAGGAUCACCCAUGUAGUGAUCAAGCGCCCUUGGCAGCUGGUAUUUUAGG
apparent Kd [3]: 0.0953 µM | apparent Kd [4]: 0.21 µM

AGACAUGUAAGAUAAAUGACUUAUACAGAUACCAGACUAGUCAAUGUCCCUUGGCAGCUGCAUAACAUGAGGAUCACCCAUGUAA
apparent Kd [1]: 0.0267 µM | apparent Kd [2]: 0.0327 µM

UUUGCACAUGAGGAUCACCCAUGUACAGAUACCAGCCUCAUCUACGGCCCUUGGCAGCUGAGACAAUGGUGACGUGAUGGGCUUU
apparent Kd [1]: 0.0113 µM | apparent Kd [2]: 0.0162 µM

AUAAAUAUAACCGAUACCAGCCUUAUACAUGAGGAUCACCCAUGUUAUGCUUCCUUUUUUGGCCCUUGGCAGCGGAAAUGGGUAA
apparent Kd [3]: 0.0817 µM | apparent Kd [4]: 0.0362 µM

GAUGAACUAUUUGAUACCAGACUACAUGAGGAUCACCCAUGUGUGUUAAUUUUUCAGUCAGUCCCUUGGCAGCAAAUAGUUUAUC
apparent Kd [1]: 0.0612 µM | apparent Kd [2]: 0.145 µM

UGCACCAUAAUCAUGUUGGUGCUAGGUGAUACCAGCAUCGAAAGAUGCCCUUGGCAGCACCAACAUGAGGAUCACCCAUGUAAUA
apparent Kd [3]: 0.13 µM | apparent Kd [4]: 0.0998 µM

UGUAACAUGAGGAUCACCCAUGUGAGUGAUACCAGAUAAGUAGUAGUCCCUUGGCAGCAUAUUGGGCGAGUGUAUAGUCUAUGCG
apparent Kd [3]: 0.146 µM | apparent Kd [4]: 0.193 µM

AGCGACAUGCGUGAUACCAGCUACAUGAGGAUCACCCAUGUACGUAGGAAACUACUGUGUAGCCCUUGGCAGCAUAGUGCAUGUC
apparent Kd [1]: 0.0126 µM | apparent Kd [2]: 0.0571 µM

GGUGGCGUGACGGAUACCAGCCACCGCCGCAAGGCCACAUGAGGAUCACCCAUGUUGGGUGGCCCUUGGCAGCUGUCGUGCGGCG
apparent Kd [3]: 0.157 µM | apparent Kd [4]: 0.281 µM

GAGCUGAUGUAGGCCGGAUAUCCGGGAGAUACCAGUACAGAAAUGUACCCUUGGCAGCUCUUUCCUACAUGAGGAUCACCCAUGU
apparent Kd [1]: 0.0166 µM | apparent Kd [2]: 0.096 µM

AUCGUACCUGAUGAUACCAGCAUGUGAUCGUAACAUGAGGAUCACCCAUGUGAUCAGUGAUGCCCUUGGCAGCAUGAUCGGUACA
apparent Kd [3]: 0.0354 µM | apparent Kd [4]: 0.0147 µM

AUGUCGUUGAAUACAGCGGCAUGGAGUGAUACCAGAAUGAUCAAAUUCCCUUGGCAGCAUGACAUGAGGAUCACCCAUGUUCGAU
apparent Kd [3]: 0.111 µM | apparent Kd [4]: 0.104 µM

UAGGUGAUCUUCAACGGAAAACGUUGUGAUACCAGCCAACAAUACGGCCCUUGGCAGCACAUGAGGAUCACCCAUGUGUACACCG
apparent Kd [1]: 0.0295 µM | apparent Kd [2]: 0.193 µM

ACACGAGGAUCACCCGUGUCAUGUGGUGAUACCAGUUUACAUGAGAACCCUUGGCAGCAUAACAACAUGAGGAUCACCCAUGUCA
apparent Kd [3]: 0.0323 µM | apparent Kd [4]: 0.0417 µM

AUCAGUAGAACUGAUACCAGUCAAAGGCUUUGACCUCAUAACAUGAGGAUCACCCAUGUUGACCCUUGGCAGCAGUAGGCAAGGG
apparent Kd [1]: 0.0214 µM | apparent Kd [2]: 0.0351 µM

GUAUGGAAACAUACUUGGGUAUCAUGAGAUACCAGUACAGAAAUGUACCCUUGGCAGCUCAAGCAUACAUGAGGAUCACCCAUGU
apparent Kd [1]: 0.018 µM | apparent Kd [2]: 0.0271 µM

CGGUACAUGAGGAUCACCCAUGUGUCGGAUACCAGAGAGCCGUCUCUCCCUUGGCAGCUGGUUUUACAUGAGGAUCACCCAUGUG
apparent Kd [1]: 0.0136 µM | apparent Kd [2]: 0.0201 µM

UUACAUGAGGAUCACCCAUGUCAUAAUGAUACCAGAUAGUUAAUGAUCCCUUGGCAGCAUAAUACCUAGACAUUUAAGUCAUAGG
apparent Kd [3]: 0.0831 µM | apparent Kd [4]: 0.041 µM

Reference: the EternaBench riboswitch data
